S1P4 antag: blocks the human S1P4 receptor; O95977; S1P4-expressing cells, antagonist mode, reporter read-out; inhibition, % at 4.98 µM; hit rate 0.26% among 220,000; AID 1510; in the data active = inhibition above about 29%;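 note: 0% = wells stimulated with agonist and 100% = vehicle wells without agonist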
NPY Y2 blocker: NPY-Y2 (human) receptor antagonism; P49146; NPY-Y2 expressing cells, antagonist mode; inhibition, % at 2.7 µM; hit rate 0.99% among 140,000; in the data active = inhibition above about 17%;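 note: 0% = vehicle with agonist challenge and 100% = reference antagonist with challenge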
Target sequence (P49146 whole entry, looked up): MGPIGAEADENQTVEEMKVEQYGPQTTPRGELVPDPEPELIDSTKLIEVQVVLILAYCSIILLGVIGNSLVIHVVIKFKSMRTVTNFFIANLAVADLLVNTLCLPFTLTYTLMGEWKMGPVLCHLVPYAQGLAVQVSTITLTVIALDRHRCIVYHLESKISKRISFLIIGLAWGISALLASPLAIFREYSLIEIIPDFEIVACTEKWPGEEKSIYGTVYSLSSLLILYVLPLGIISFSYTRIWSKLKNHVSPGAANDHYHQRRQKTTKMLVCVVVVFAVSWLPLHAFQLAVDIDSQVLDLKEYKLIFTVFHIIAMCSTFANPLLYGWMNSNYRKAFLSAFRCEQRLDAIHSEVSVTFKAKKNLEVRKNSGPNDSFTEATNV
NPY-Y1 PAM-ag: potentiators or agonists of human neuropeptide Y receptor Y1; P25929; NPY-Y1 expressing cells, potentiator/agonist activation; activation, % at 3.6 µM; hit rate 0.37% among 220,000; AID 1304; in the data active = activation above about 33%, passing the limit was not always enough;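 note: cells stimulated with NPY at EC10 then isoproterenol at EC100; 0% = low agonist plus stimulus and 100% = saturating agonist plus stimulus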
NPY-Y1 antag: blocks the human neuropeptide Y Y1 receptor. hit rate 1% among 200,000. HEK293-CNG Y1 cells, membrane potential fluorescence; NPY at EC95, then isoproterenol. inhibition, % at 3.6 µM;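 active = inhibition above the campaign mean inhibition of all tested compounds plus 3 SD, cut at about 20% in these data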;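 note: 0% = DMSO wells given NPY plus isoproterenol and 100% = isoproterenol alone without NPY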
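Assay system: HEK293 Y1/CNG channel cell line; Doses: single compound dose of 3.6 µM, 0.4% DMSO; Timing: dye 3 h, compound 60 min room temperature, stimulation 45 min; Technique: Membrane-potential fluorescent dye readout; Measure: % inhibition of NPY effect.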
S1P4 ag: human S1P4 receptor agonism | S1P4-expressing cell line, agonist reporter assay | activation, % at 4.98 µM | hit rate 0.35% among 220,000; in the data active = activation above about 11%;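 note: 0% = DMSO vehicle and 100% = reference agonist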
NPY2 pot ag: human NPY-Y2 potentiation or agonism, primary screen. AID 1359. cells expressing NPY-Y2, potentiator/agonist read-out. activation, % at 3.6 µM. hit rate 0.45% among 220,000. P49146; in the data active = activation above about 27%;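 note: cells stimulated with NPY near EC25 plus isoproterenol at EC100; 0% = vehicle plus submaximal agonist and 100% = vehicle plus saturating agonist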
NPY-Y1 antag ct: counter-screen for NPY-Y2 antagonists: human NPY-Y1 antagonism | shares compounds with NPY Y2 blocker | cell-based NPY-Y1 antagonism counterscreen | inhibition, % at 3.6 µM | hit rate 19% among 710 | AID 1256; in the data active = inhibition above about 20%;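 note: cells challenged with NPY then isoproterenol with cAMP sensed through a CNG channel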
NPY2 antag conf: human NPY-Y2 antagonism, confirmation | shares compounds with NPY Y2 blocker | HEK293 NPY-Y2 CNG channel, membrane potential fluorescence | inhibition, % at 2.8 µM | hit rate 32% among 710 | AID 1257;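 active = mean inhibition of triplicate wells above the hit cutoff set in the primary screen, cut at about 17% in these data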;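 note: 0% = DMSO with NPY challenge and 100% = BIIE0246 high control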
* hit, by the source's call; · = not tested or not shown. This is a sample that favours compounds with a hit; in the whole collection about 2.4% have one here.

SMILES	S1P4 antag	NPY Y2 blocker	NPY-Y1 PAM-ag	NPY-Y1 antag	S1P4 ag	NPY2 pot ag	others
O=C(COc1ccccc1)Nc1cc(C(F)(F)F)ccc1N1CCCC1	-20	20*	-13	20	-2	-24	NPY-Y1 antag ct=27*;NPY2 antag conf=15
CCOc1ccc(NC(=S)N2CCC(C(O)(c3ccccc3)c3ccccc3)CC2)cc1	-22	54*	-4	2	0	-9	NPY-Y1 antag ct=-2;NPY2 antag conf=94*
COc1ccc([N+](=O)[O-])cc1N(CC(=O)NCCSc1ccc(C)cc1)S(C)(=O)=O	-6	·	13	-4	2	2
CCCCc1nnc(NC(=O)C(C)Sc2nc(C)cc(=O)[nH]2)s1 (configuration not stated)	-13	20*	-12	1	0	-5	NPY-Y1 antag ct=-1;NPY2 antag conf=1
O=C(NCCNS(=O)(=O)c1ccc(Cl)cc1)c1cc(OCC(F)(F)F)ccc1OCC(F)(F)F	-19	38*	27	-7	-2	8	NPY-Y1 antag ct=0;NPY2 antag conf=0
COc1ccc([N+](=O)[O-])cc1N(CC(O)CN(C)C)S(=O)(=O)c1ccc(C)cc1 (configuration not stated)	-6	·	18	3	1	3
COc1cc(OC)cc(C(=O)N[C@H](C(=O)OCC(=O)Nc2ccc(C(C)C)cc2)C(C)C)c1	2	-1	19	2	-2	23
CC(=O)c1cc(CC=C(C)C)c(O)c(CC=C(C)C)c1O	-16	25*	-13	9	1	-6	NPY-Y1 antag ct=9;NPY2 antag conf=15
COC(=O)C1=C(C(=O)OC)SC2(S1)C(C(=O)OC)=C(C(=O)OC)SC1=C2c2cccc(C)c2NC1(C)C	19	18*	7	5	-2	-3	NPY-Y1 antag ct=9;NPY2 antag conf=33*
Cc1cc2c(OCC(O)CN3CCCCC3)cccc2[nH]1 (configuration not stated)	-3	·	110*	-14	2	101*
Cc1nn(Cc2ccccc2Cl)c(C)c1C(=O)NCCN1C(=O)S/C(=C\c2ccccc2)C1=O	-11	22*	7	-1	0	8	NPY-Y1 antag ct=4;NPY2 antag conf=4
Clc1ccc(SCCOCCN2CCCCC2)cc1	0	6	-37	15	4	-7
COc1ccc(C2C(C(=O)Nc3cccc(OC)c3)c3ccccc3C(=O)N2C)cc1 (configuration not stated)	6	·	11	3	-2	2
Cc1ccccc1CC1(CO)CCCN(C(=O)c2ccc(F)cc2)C1 (configuration not stated)	-17	·	-3	-2	1	2
O=C(/C=C/c1ccc2c(c1)OCO2)NCCSCc1ccc(Cl)cc1Cl	-20	19*	-7	14	-1	-19	NPY-Y1 antag ct=15;NPY2 antag conf=16
CCOC(=O)c1cnc2ccc(OCC)cc2c1NCc1ccccc1OC	-22	49*	-60	27*	-1	-24
CCOc1ccccc1N(C(=O)c1ccco1)C(C(=O)NC1CCCC1)c1cccnc1 (configuration not stated)	4	0	-8	1	1	-1
Cc1nn(C)c(C)c1S(=O)(=O)N1CCC(CO)(CC2CCCCO2)CC1 (configuration not stated)	-3	·	1	0	-1	-6
CN(C)CCNC(=S)NC1CCCCC1	-16	·	1	7	3	-20
Cc1cccc2sc(N(CCCN(C)C)C(=O)c3sc4ccccc4c3Cl)nc12	-12	5	-20	8	0	-17
O=C(NC(=S)Nc1ccccc1N1CCCCC1)c1ccco1	-5	18*	-67	8	-1	-3	NPY-Y1 antag ct=12;NPY2 antag conf=8
Cc1ccccc1C(=O)Oc1ccc(Br)cc1C(=S)N1CCCC1	-18	17*	-23	7	-1	-7	NPY-Y1 antag ct=14;NPY2 antag conf=10
Cc1cccc(C)c1NC(=O)CCCSc1nnc(-c2ccc(Cl)cc2)n1-c1ccccc1	-24	18*	-9	2	-1	1	NPY-Y1 antag ct=3;NPY2 antag conf=12
CCOC(=O)Cn1c(S(=O)(=O)Cc2cccc(F)c2)nc(-c2ccccc2)c1-c1ccccc1	-16	19*	-18	16	-2	-12	NPY-Y1 antag ct=17;NPY2 antag conf=9
C/C(Cn1nnc([N+](=O)[O-])n1)=N\NC(=O)c1ccc(O)cc1O	-30	25*	-3	-1	1	-1	NPY-Y1 antag ct=-2;NPY2 antag conf=0
SMILES	S1P4 antag	NPY Y2 blocker	NPY-Y1 PAM-ag	NPY-Y1 antag	S1P4 ag	NPY2 pot ag	others
CCCNCc1cc(OC)c(OCc2ccccc2)cc1Br	-6	·	-11	1	0	-25
O=C(/C=C/c1ccc2c(c1)OCO2)NCCSCc1cccc(Cl)c1	7	18*	-37	12	-1	-35	NPY-Y1 antag ct=7;NPY2 antag conf=5
C=CCNC(=O)c1onc(CSc2ccccc2F)c1C(=O)O	-1	18*	-7	15	1	-37	NPY-Y1 antag ct=19;NPY2 antag conf=12
Cc1c(C(=O)NCC2CCCO2)cccc1[N+](=O)[O-] (configuration not stated)	-4	1	-24	2	1	-14
COc1ccc(OC)c2c(C)c(C)[nH]c12	-3	·	7	·	-1	-23
O=C(CSc1nc2ccccc2c(=O)n1Cc1ccco1)N1CCCC1	-14	·	-3	-1	3	1
COc1ccc(C(=O)NCc2nnc(SCC(=O)N3CCCc4ccccc43)o2)cc1OC	-5	·	3	-3	-2	1
Clc1ccc(-c2nnn(Cc3nc4ccccc4s3)n2)cc1	-18	18*	-38	11	0	-22	NPY-Y1 antag ct=20;NPY2 antag conf=24*
c1cncc(CSc2ccc(-c3ccc4c(c3)OCO4)nn2)c1	-10	·	-4	-5	1	-1
Cc1ccc(N2C(=O)C(Cc3ccc(O)cc3)NC2=S)cc1C (configuration not stated)	-6	1	4	4	1	20
CCN1/C(=C2\OC(=S)N(C)C2=O)Sc2ccccc21	3	20*	11	-1	0	5	NPY-Y1 antag ct=-1;NPY2 antag conf=12
O=C(Cn1cnc2scc(-c3ccc(Br)cc3)c2c1=O)N1CCOCC1	-4	·	-2	0	1	3
Cc1ccc(CNc2nc(C)nc3sc4c(c23)CCC4)cc1	-11	20*	-34	14	0	-32	NPY-Y1 antag ct=27*;NPY2 antag conf=20*
Nc1nonc1C(=O)NCCNCc1ccccc1OCc1ccc(F)cc1	-12	17*	-21	10	1	-36	NPY-Y1 antag ct=12;NPY2 antag conf=12
COC(=O)CNC(=O)CN1C(=O)N(c2ccccc2)C(N(O)C(=O)Nc2ccccc2)C1(C)C (configuration not stated)	-15	1	-6	0	0	-15
CCOc1cccc(Nc2cc3n(c(=O)n2)CCc2cc(OC)c(OC)cc2-3)c1	-13	18*	-37	14	1	-23	NPY-Y1 antag ct=38*;NPY2 antag conf=65*
O=C(O)C1CC=CCC1C(=O)NCCc1cccc(Cl)c1 (configuration not stated)	0	3	-10	4	1	-2
